Measurements published in ChEMBL document CHEMBL1268912, “Antidiabetic and antiobesity effects of Ampkinone (6f), a novel small molecule activator of AMP-activated protein kinase” (J Med Chem, 2010).
The source made the active and inactive calls. The rule behind the calls is not given here.

How the values were obtained:
[1] = Activation of AMPK assessed as phosphorylation of T172 at 10 uM by Western blotting relative to control
In short: (§1)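 L6 cells, serum-starved 6 h, treated with 10 μM for set times (10 min to 6 h). RIPA lysates (40 μg) run on SDS-PAGE and blotted to nitrocellulose. Blocked in TBS-Tween with 5% milk. Probed overnight at 4 °C with anti-ACC (pS79) or anti-AMPK (pT172) and the total-protein antibodies. HRP secondary antibody, ECL detection.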

[2] = Activation of ACC phosphorylation at S79 at 10 uM by Western blotting relative to control; in short: as §1
3T3-L1 [3] = test: Induction of ACC phosphorylation in mouse 3T3L1 cells after 1 hr
[4] = biological target: AMP-activated protein kinase, AMPK (Homo sapiens) (UniProt P54646+O43741+P54619+Q9UGJ0+Q9Y478+Q13131+Q9UGI9); test: Induction of AMPK phosphorylation in human HeLa cells; assay type: cell-based
In short: (§2)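 HeLa cells lack endogenous LKB1. They were transfected for 24 h with HA-tagged LKB1 in pcDNA3.1 or mock-transfected. After 6 h serum starvation, cells were exposed to 10 μM for set times. Lysates were immunoblotted for AMPK (pT172), total AMPK and HA.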

C2C12 [5] = test: Increase in AMPK-mediated glucose uptake in mouse C2C12 cells assessed as increase in fluorescent intensity by confocal laser scanning microscopy; assay type: cell-based
In short: (§3)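 C2C12 myocytes were differentiated in 2% horse serum, held in low-glucose serum-free medium for 4 h, then treated for 1 h in glucose-free DMEM at 10 μM. In the CLSM chamber at 37 °C, 5 μM Cy3-Glc-R was injected and images taken every 7 s to follow fluorescence uptake.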

Mus musculus [6] = test: Induction of AMPK phosphorylation in diet induced obese mouse liver at 10 mg/kg, sc qd by immunoblotting; assay type: functional, organism-based; set-up: dose 10 mg/kg
In short: (§4)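 DIO mice were dosed 10 mg/kg/day sc in PEG400 or vehicle for 1 month, n = 7 per group, then fasted 24 h. Liver and muscle lysates were immunoblotted for phospho-AMPK/ACC and the total proteins.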

Mus musculus [7] = test: Induction of AMPK phosphorylation in diet induced obese mouse muscle at 10 mg/kg, sc qd by immunoblotting; assay type: functional, organism-based; set-up: dose 10 mg/kg; in short: as §4
[8] = Induction of AMPK phosphorylation in […] cells […]; assay type: cell-based; conditions: L6, 10 min
C2L12 [9] = test: Induction of ACC phosphorylation in mouse […] cells after 1 hr
L6 (Rattus norvegicus) = test: Increase in AMPK-mediated glucose uptake in rat L6 cells by confocal laser scanning microscopy in presence of compound C
Mus musculus [10] = test: Antidiabetic activity in diet induced obese mouse assessed as reduction in insulin level at 10 mg/kg, sc qd; assay type: functional, organism-based; set-up: dose 10 mg/kg
In short: (§5)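 DIO mice were male C57BL/6J fed a 60%-fat diet from 4 weeks of age for 8 weeks. Dosed 10 mg/kg/day sc in PEG400 or vehicle for 1 month, n = 7 per group. Serum insulin was measured by mouse insulin ELISA and blood glucose by glucometer. Mean ± SD; Student's t test/ANOVA.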

Mus musculus [11] = test: Antidiabetic activity in diet induced obese mouse assessed as reduction in glucose level at 10 mg/kg, sc qd; assay type: functional, organism-based; set-up: dose 10 mg/kg; in short: as §5
3T3-L1 [12] = test: Induction of AMPK phosphorylation in mouse 3T3L1 cells after 1 hr
C2L12 [13] = test: Induction of AMPK phosphorylation in mouse […] cells after 1 hr
L6 = test: Induction of ACC phosphorylation in […] cells after 10 mins; assay type: cell-based
In short: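 L6, C2C12 or 3T3-L1 cells, serum-starved 6 h, were treated for 1 h with graded concentrations (0–20 μM); L6 cells were also given a 10 μM time course. Lysates were immunoblotted for AMPK pT172, ACC pS79 and the total proteins, with ECL detection.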

[14] = biological target: T1, Serine/threonine-protein kinase STK11 (Homo sapiens) (UniProt Q15831); test: Activation of LKB1 expressed in human HeLa cells assessed as increase in AMPK phosphorylation; assay type: cell-based; in short: as §2
T1 sequence (whole entry): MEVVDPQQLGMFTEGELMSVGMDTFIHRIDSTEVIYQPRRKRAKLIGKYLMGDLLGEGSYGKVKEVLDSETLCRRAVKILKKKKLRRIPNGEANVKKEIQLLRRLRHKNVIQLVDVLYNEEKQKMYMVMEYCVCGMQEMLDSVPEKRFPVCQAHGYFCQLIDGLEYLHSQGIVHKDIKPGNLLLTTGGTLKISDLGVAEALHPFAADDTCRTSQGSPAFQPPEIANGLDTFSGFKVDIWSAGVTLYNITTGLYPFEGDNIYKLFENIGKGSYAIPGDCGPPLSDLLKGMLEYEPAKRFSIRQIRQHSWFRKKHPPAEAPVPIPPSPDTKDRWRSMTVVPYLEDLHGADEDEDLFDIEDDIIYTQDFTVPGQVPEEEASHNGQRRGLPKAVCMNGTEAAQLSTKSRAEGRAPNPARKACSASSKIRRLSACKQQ

Mus musculus [15] = test: Antiobesity activity in diet induced obese mouse assessed as change in food intake at 10 mg/kg, sc qd; assay type: functional, organism-based; set-up: dose 10 mg/kg
In short: (§6)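 DIO C57BL/6J males (high-fat diet, 60% of calories from fat, for 8 weeks) were given 10 mg/kg/day sc in PEG400 or vehicle for 30 days, n = 7 per group. Body weight and food intake were recorded every 3 days.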

Mus musculus [16] = test: Antiobesity activity in diet induced obese mouse assessed as change in body weight at 10 mg/kg, sc qd; assay type: functional, organism-based; set-up: dose 10 mg/kg; in short: as §6
C2C12 [17] = test: Increase in AMPK-mediated glucose uptake in mouse C2C12 cells by confocal laser scanning microscopy; assay type: cell-based; in short: as §3

SMILES | Activity [1] [%] | Activity [2] [%] | further results
COc1ccc2c(c1O)OC(C)(C)c1c-2ccc2c1C(=O)N(c1ccccc1)C2=O | 273 | 254 | 
COc1ccc2c(c1O)OC(C)(C)c1c-2ccc2c1C(=O)N(c1cccc(-c3ccccc3)c1)C2=O | 175 | 201 | 
COc1ccc2c(c1O)OC(C)(C)c1c-2ccc2c1C(=O)N(c1ccc(C(C)=O)cc1)C2=O | 264 | 384 | 
COc1ccc2c(c1O)OC(C)(C)c1c-2ccc2c1C(=O)N(Cc1ccccc1)C2=O | 165 | 194 | 
COc1ccc2c(c1O)OC(C)(C)c1c-2ccc2c1C(=O)N(c1ccc(-c3nc4ccccc4o3)cc1)C2=O | 92 | 91 | 
COc1ccc2c(c1O)OC(C)(C)c1c-2ccc2c1C(=O)N(C)C2=O | 205 | 145 | 
COc1ccc2c(c1O)OC(C)(C)c1c-2ccc2c1C(=O)N(c1ccc3c(c1)-c1ccccc1C3=O)C2=O | 249 | 154 | 
COc1ccc2c(c1O)OC(C)(C)c1c-2ccc2c1C(=O)NC2=O | 158 | 123 | 

Now from value to compound, other results behind:

Activity [1] [%] | Activity [2] [%] | SMILES | further results
113 | 51 | COc1ccc2c(c1O)OC1(CCCC1)c1c-2ccc2c1C(=O)N(c1ccc(C(=O)c3ccccc3)cc1)C2=O | 
169 | 129 | COc1ccc2c(c1O)OC(C)(C)c1c-2ccc2c1C(=O)N(c1ccc(Cc3ccccc3)cc1)C2=O | 
186 | 156 | CC1(C)Oc2cc(F)ccc2-c2ccc3c(c21)C(=O)N(c1ccc(C(=O)c2ccccc2)cc1)C3=O | 
322 | 295 | COc1ccc2c(c1O)OC(C)(C)c1c-2ccc2c1C(=O)N(c1ccc(C(=O)c3ccccc3)cc1)C2=O [AMPKINONE] | Activity (3T3-L1 [3]): Dose-dependent effect; Activity [4]: Active; Activity (C2C12 [5]): Active; Activity (Mus musculus [6]): Active; Activity (Mus musculus [7]): Active; EC50 [8]: 4.3 µM; Activity (C2L12 [9]): Dose-dependent effect; Activity (L6 (Rattus norvegicus)): inactive; Activity (Mus musculus [10]): Active; Activity (Mus musculus [11]): Active; Activity (3T3-L1 [12]): Dose-dependent effect; Activity (C2L12 [13]): Dose-dependent effect; Activity (L6): Active; Activity [14]: Active; Activity (Mus musculus [15]): inactive; Activity (Mus musculus [16]): inactive; fold change (FC) (C2C12 [17]): 3.2
159 | 154 | COc1ccc2c(c1)OC(C)(C)c1c-2ccc2c1C(=O)N(c1ccc(C(=O)c3ccccc3)cc1)C2=O | 
160 | 114 | COc1ccc2c(c1O)OC(C)(C)c1c-2ccc2c1C(=O)N(c1ccc(-c3ccccc3)cc1)C2=O | 
203 | 92 | CC1(C)Oc2ccccc2-c2ccc3c(c21)C(=O)N(c1ccc(C(=O)c2ccccc2)cc1)C3=O | 
